The values that follow come from ChEMBL document CHEMBL3745601 (Medchemcomm, 2015).

As usually defined, the Ki is a measure of affinity in units of concentration, obtained from inhibition or displacement. What is called Emax is the greatest response seen or fitted, relative to the assay's reference. As usually defined, the inhibition in vivo is how much of the control response was suppressed.

One series concerns the target T1, Adenosine receptor A3 (Homo sapiens, UniProt P0DMS8).
T1 sequence (P0DMS8 whole entry): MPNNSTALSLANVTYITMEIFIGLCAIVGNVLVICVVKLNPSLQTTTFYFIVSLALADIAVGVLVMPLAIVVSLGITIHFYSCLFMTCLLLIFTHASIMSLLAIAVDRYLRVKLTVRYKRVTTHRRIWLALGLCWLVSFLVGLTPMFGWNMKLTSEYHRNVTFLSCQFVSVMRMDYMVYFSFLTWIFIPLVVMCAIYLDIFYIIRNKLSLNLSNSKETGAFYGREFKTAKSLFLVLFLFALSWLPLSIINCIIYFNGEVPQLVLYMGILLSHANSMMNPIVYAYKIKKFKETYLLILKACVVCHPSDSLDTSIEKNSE
Briefly: Displacement of [125I]N6-(4-amino-3-iodobenzyl)adenosine-5'-N-methyl-uronamide from human adenosine A3 receptor stably expressed in CHO cell membrane by radioligand binding assay. The series is classed as cell membranes. A general note: Loss of bound radioactivity is the signal in a displacement assay; it reports binding, not function.

Series [1] concerns Mus musculus. Briefly: Induction of mechano-allodynia in mouse chronic constriction injury model of neuropathic pain assessed as paw withdrawal threshold on contralateral side at 3 umol/kg, po. The series is classed as organism-based. As to conditions: in vivo.
Series [2] deals with Mus musculus. Briefly: Antineuropathic pain activity in mouse chronic constriction injury model of neuropathic pain assessed as reversal of reduction in paw withdrawal threshold of ipsilateral hind paw at 3 umol/kg, po dosed on day 7 after sciatic nerve ligation and measured at 1 hrs. Type of series: functional. The essentials:
(§1)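 Paw withdrawal threshold (g) measured at 1 h or 3 h after treatment, at day 7 (D7/BL) and at D0. % effect = [PWT at post-treatment time − PWT at D7/BL] / [PWT at D0 − PWT at D7/BL] × 100. Significance set at P<0.05. Procedures otherwise follow earlier work under IASP/NIH animal welfare guidelines.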

The test system of series [3] is Mus musculus. Briefly: Antineuropathic pain activity in mouse chronic constriction injury model of neuropathic pain assessed as reversal of reduction in paw withdrawal threshold of ipsilateral hind paw at 3 umol/kg, po dosed on day 7 after sciatic nerve ligation and measured at 3 hrs. Type of series: functional. On the set-up: scale not given: the % may be the effect or the level left. The essentials:
as §1

In series [4] the test system is Mus musculus. Briefly: Antineuropathic pain activity in mouse chronic constriction injury model of neuropathic pain assessed as reversal of reduction in paw withdrawal threshold of ipsilateral hind paw at 1 umol/kg, po dosed on day 7 after sciatic nerve ligation and measured at 1 and 3 hrs. Type of series: functional. Put shortly:
as §1

Take `CNC(=O)[C@@]12C[C@@H]1[C@@H](n1cnc3c(NCc4cccc(Cl)c4)nc(-n4cc(-c5ccc(Cl)s5)nn4)nc31)[C@H](O)[C@@H]2O`: the Ki on Adenosine receptor A3 was determined as 9.02 nM. Besides, the figures for the Activity result in the series on Mus musculus [1] and with Mus musculus [3] were “Non-toxic” and 91%, respectively. For the same compound, the Emax at 3 µmol/kg with Mus musculus [2] turned out to be 94.7%. The inhibition in vivo at 1 µmol/kg with Mus musculus [4] turned out to be 70%.
